For 14 compounds, nH, EC50 and logP results are on record in ChEMBL document CHEMBL1127507, “Search for the pharmacophore of bispyridinium-type allosteric modulators of muscarinic receptors” (J Med Chem, 1994).

The term pEC50 denotes the EC50 on a negative log10 scale, so that one unit is a factor of ten. The logP is the decadic logarithm of the partition coefficient of the neutral form, usually between octanol and water. Low readings indicate lower lipophilicity, high ones higher lipophilicity.

In data set [1] the target is T1, Muscarinic acetylcholine receptor M2 (Sus scrofa) (UniProt P06199).
T1 sequence (whole entry): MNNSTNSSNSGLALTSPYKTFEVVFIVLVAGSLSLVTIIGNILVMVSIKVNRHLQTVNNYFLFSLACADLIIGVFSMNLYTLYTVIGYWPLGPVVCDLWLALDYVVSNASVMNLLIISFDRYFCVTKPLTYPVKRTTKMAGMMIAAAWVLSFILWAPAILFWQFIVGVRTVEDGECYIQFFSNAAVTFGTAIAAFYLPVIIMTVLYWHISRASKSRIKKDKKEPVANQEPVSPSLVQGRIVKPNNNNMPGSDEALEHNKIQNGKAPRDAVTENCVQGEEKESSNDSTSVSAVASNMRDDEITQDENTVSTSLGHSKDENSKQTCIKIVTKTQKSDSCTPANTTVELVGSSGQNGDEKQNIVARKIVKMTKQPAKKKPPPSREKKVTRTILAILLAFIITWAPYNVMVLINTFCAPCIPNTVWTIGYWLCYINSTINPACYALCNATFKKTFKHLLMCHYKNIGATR
As to the kind of experiment: Hill coefficient, slope factors of reduction in dissociation rate of [3H]NMS from M2 receptor of pig heart. The essentials: (§1)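 Porcine ventricular membranes (sucrose homogenate, 80000g pellet in 50 mM Tris-HCl pH 7.4) preincubated 30 min with 0.2 nM [3H]NMS in 3 mM MgHPO4/50 mM Tris-HCl, pH 7.3, 37 °C; dissociation started with 1 μM atropine plus compound. Residual binding at 4 min (two-point) gave k-1; sigmoid fit yielded EC50 and slope; filtration, scintillation; n=3-5.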

Data set [2] addresses T2, Muscarinic acetylcholine receptor M2 (Sus scrofa, UniProt P06199).
T2 sequence (P06199 whole entry): T1 sequence (whole entry)
As to the kind of experiment: Reduction of dissociation rate of [3H]N-methylscopolamine ([3H]NMS) from muscarinic acetylcholine receptor M2 of pig heart. The gist of the method: as §1

Data set [3] is described as follows: Partition coefficient (logP). Format: physicochemical. The following applies: octanol/water. The gist of the method:
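Compound at 5×10^-5 M in octanol-saturated Na2HPO4 buffer pH 7.4, absorbance at 290 nm; 0.7 mL shaken 2 h with equal volume buffer-saturated octanol, centrifuged, aqueous absorbance remeasured; partition coefficient and log P from absorbance difference.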

pEC50: −log10 of the molar value. Where “and” joins values, the source holds several entries; their conditions need not be identical. Equal entries are not always repeated.

For the compound `N#Cc1cc[n+](CCC[n+]2ccc(/C=N/OCc3c(Cl)cccc3Cl)cc2)cc1`, the nH in data set [1] is 1.1. Moreover, the pEC50 in data set [2] was 4.77.

`CO/N=C/c1cc[n+](CCC[n+]2ccc(/C=N/OCc3c(Cl)cccc3Cl)cc2)cc1` returned a nH in data set [1] of 1.2. Further, the logP in data set [3] is -2. In addition, the pEC50 in data set [2] is 5.35.

`COc1ccc(CCC[n+]2ccc(/C=N/OCc3c(Cl)cccc3Cl)cc2)cc1`: in data set [1], the nH is 1.5. The same compound registered a logP in data set [3] of 0.3. This compound also had a pEC50 in data set [2] of 5.22.

`CCC[n+]1ccc(/C=N/OCc2c(Cl)cccc2Cl)cc1` displayed a nH in data set [1] of 1.2. In addition, in data set [3], the logP was determined as 0.6. Further, the pEC50 in data set [2] was 4.59.

For the compound `Clc1cccc(Cl)c1CO/N=C/c1cc[n+](CCC[n+]2ccccc2)cc1`, in data set [1], the nH amounted to 1.2. The compound further gave a pEC50 in data set [2] of 4.68.

For the compound `Clc1cccc(Cl)c1CO/N=C/c1cc[n+](CCCc2ccccc2)cc1`, the nH in data set [1] amounted to 1.2. Besides, the log partition coefficient (logP) in data set [3] was 0.5. Also, the negative-log EC50 (pEC50) in data set [2] is 5.03.

As for `Cc1cc[n+](CCC[n+]2ccc(/C=N/OCc3c(Cl)cccc3Cl)cc2)cc1`, in data set [1], the nH was determined as 1.1. This compound had a logP in data set [3] of 1.3. Further, the pEC50 in data set [2] is 4.92.

In turn, `CC[N+](CC)(CC)CCC[n+]1ccc(/C=N/OCc2c(Cl)cccc2Cl)cc1` gave a nH in data set [1] of 0.9. In addition, the logP in data set [3] amounted to 1.4. In data set [2], this compound gave a pEC50 of 4.64.

`CN(C)c1cc[n+](CCC[n+]2ccc(/C=N/OCc3c(Cl)cccc3Cl)cc2)cc1` registered a nH in data set [1] of 1.3. In data set [3], the logP was found to be 1.5. Also, the pEC50 in data set [2] was 5.38.

Turning to `O/N=C/c1cc[n+](CCC[n+]2ccc(/C=N/O)cc2)cc1` [TRIMEDOXIME], in data set [2], the pEC50 was less than 3.00.

In data set [1], `Clc1cccc(Cl)c1CO/N=C/c1cc[n+](CCC[n+]2ccc(/C=N/OCc3c(Cl)cccc3Cl)cc2)cc1` showed a nH of 1.7. The compound also showed a logP in data set [3] of 0.6. Besides, in data set [2], the pEC50 was 5.33.

With `C[N+](C)(C)CCC[n+]1ccc(/C=N/OCc2c(Cl)cccc2Cl)cc1`, the nH in data set [1] was 1.5 and 1.3. The logP in data set [3] worked out at 1.7. The pEC50 in data set [2] is 4.60.

`CO/N=C/c1cc[n+](CCC[n+]2ccc(/C=N/OC)cc2)cc1` had a negative-log EC50 (pEC50) in data set [2] of less than 3.00.

Consider `O/N=C/c1cc[n+](CCC[n+]2ccc(/C=N/OCc3c(Cl)cccc3Cl)cc2)cc1`, for which, in data set [1], the nH came to 1.3. In data set [3], the logP is 1.7. For the same compound, the pEC50 in data set [2] is 4.96.
